Measured values taken from ChEMBL document CHEMBL2384906, “Biological activity, design, synthesis and structure activity relationship of some novel derivatives of curcumin containing sulfonamides” (Eur J Med Chem, 2013).
Converted amounts (≈) assume the structure as drawn. The source made the active and inactive calls. The calls are words filed in the database; no cut-off is given here.

How the values were obtained:
HeLa = test: Cytotoxicity against human HeLa cells after 24 hrs by MTT assay; type: functional, cell-based
Procedure, shortened: (§1)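 The MTT assay seeded 5 × 10⁴ cells per well and grew them 24 h in RPMI 1640 with compound at 2.5–200 µM. Medium without cells was the blank and adriamycin the positive control. MTT was added for 4 h at 37 °C, formazan was solubilised, and absorbance was read at 570 nm. IC50 is the concentration that cuts viability 50% against untreated cells.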

Pseudomonas aeruginosa [1] = test: Antimicrobial activity against Pseudomonas aeruginosa ATCC 15499 assessed as diameter of inhibition zone at 80 uM after 24 hrs by Kirby -Baur disc diffusion method; type: functional
Procedure, shortened: (§2)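 Kirby-Bauer disc diffusion was used. Acetone stocks (160 µM) were serially doubled down to 80, 40 and 20 µM. 4 µL of each went onto 5 mm sterile paper discs, which were dried 30 min at 50 °C. Inoculum was 1.5 × 10⁸ CFU/mL diluted to 3 × 10² CFU/mL, and 50 µL was spread on Mueller-Hinton agar. After 24 h at 37 °C the inhibition-zone diameter was measured. Ciprofloxacin served as positive control.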

Mus musculus = test: Antiinflammatory activity in mouse assessed as inhibition of carrageenan-induced increase in paw volume at 200 mg/kg administered 1 hr prior to carrageenan challenge measured after 3 hrs relative to control; type: functional
Procedure, shortened: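 Mice were fasted 2 h and placed in groups of five. Controls received saline i.p. Phenylbutazone was given at 100 mg/kg i.p., curcumin at 200 mg/kg i.p., and derivatives at 200 mg/kg. After 1 h, 0.1 mL of 1% carrageenan in saline was injected subplantar into the right hind paw. Paw volume was followed by plethysmometer for 3 h, and % inhibition was calculated as (Vc − Vt)/Vc × 100.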

Trichoderma viride [2] = test: Antifungal activity against Trichoderma viride MTCC 1107 assessed as zone of inhibition at 20 uM after 48 hrs by disc diffusion method; type: functional
Procedure, shortened: (§3)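 Spores from 4-day potato dextrose agar cultures, suspended in sterile water at 1.5 × 10⁵ CFU/mL. 0.2 mL was spread on potato dextrose agar. 5 mm filter-paper discs soaked with test compound were laid on the lawn. Incubation was 48 h at 28 °C, then the inhibition zone was measured in mm. Fluconazole was the positive control and acetone the negative control.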

Aspergillus niger [3] = test: Antifungal activity against Aspergillus niger MTCC 1108 assessed as zone of inhibition at 80 uM after 48 hrs by disc diffusion method; type: functional; details: MTCC 1108, 48 h, read-out: IZ; procedure, shortened: as §3
Aspergillus flavus [4] = test: Antifungal activity against Aspergillus flavus MTCC 1021 assessed as zone of inhibition at 20 uM after 48 hrs by disc diffusion method; type: functional; procedure, shortened: as §3
Trichoderma viride [5] = test: Antifungal activity against Trichoderma viride MTCC 1107 assessed as zone of inhibition at 80 uM after 48 hrs by disc diffusion method; type: functional; details: MTCC 1107, 48 h, read-out: IZ; procedure, shortened: as §3
Bacillus cereus [6] = test: Antimicrobial activity against Bacillus cereus MTCC 7350 assessed as diameter of inhibition zone at 80 uM after 24 hrs by Kirby -Baur disc diffusion method; type: functional; procedure, shortened: as §2
Trichoderma viride [7] = test: Antifungal activity against Trichoderma viride MTCC 1107 after 48 hrs; type: functional; details: MTCC 1107, 48 h
HepG2 = test: Cytotoxicity against human HepG2 cells after 24 hrs by MTT assay; type: functional, cell-based; procedure, shortened: as §1
Bacillus cereus [8] = test: Antimicrobial activity against Bacillus cereus MTCC 7350 assessed as diameter of inhibition zone at 40 uM after 24 hrs by Kirby -Baur disc diffusion method; type: functional; procedure, shortened: as §2
Aspergillus niger [9] = test: Antifungal activity against Aspergillus niger MTCC 1108 assessed as zone of inhibition at 40 uM after 48 hrs by disc diffusion method; type: functional; procedure, shortened: as §3
Aspergillus niger [10] = test: Antifungal activity against Aspergillus niger MTCC 1108 after 48 hrs; type: functional; details: MTCC 1108, 48 h
Salmonella typhi [11] = test: Antimicrobial activity against Salmonella typhi ATCC 23564 after 24 hrs by broth micro serial dilution method; type: functional
Aspergillus flavus [12] = test: Antifungal activity against Aspergillus flavus MTCC 1021 after 48 hrs; type: functional; details: MTCC 1021, 48 h
QG-56 = test: Cytotoxicity against human QG56 cells after 24 hrs by MTT assay; type: functional, cell-based; procedure, shortened: as §1
Curvularia lunata [13] = test: Antifungal activity against Curvularia lunata MTCC 581 after 48 hrs; type: functional; details: MTCC 581, 48 h
Staphylococcus aureus [14] = test: Antimicrobial activity against Staphylococcus aureus ATCC 11632 assessed as diameter of inhibition zone at 40 uM after 24 hrs by Kirby -Baur disc diffusion method; type: functional; details: ATCC 11632, 24 h, read-out: DIZ; procedure, shortened: as §2
Aspergillus flavus [15] = test: Antifungal activity against Aspergillus flavus MTCC 1021 assessed as zone of inhibition at 80 uM after 48 hrs by disc diffusion method; type: functional; details: MTCC 1021, 48 h, read-out: IZ; procedure, shortened: as §3
Aspergillus flavus [16] = test: Antifungal activity against Aspergillus flavus MTCC 1021 assessed as zone of inhibition at 40 uM after 48 hrs by disc diffusion method; type: functional; details: MTCC 1021, 48 h, read-out: IZ; procedure, shortened: as §3
Curvularia lunata [17] = test: Antifungal activity against Curvularia lunata MTCC 581 assessed as zone of inhibition at 20 uM after 48 hrs by disc diffusion method; type: functional; procedure, shortened: as §3
Bacillus cereus [18] = test: Antimicrobial activity against Bacillus cereus MTCC 7350 assessed as diameter of inhibition zone at 20 uM after 24 hrs by Kirby -Baur disc diffusion method; type: functional; procedure, shortened: as §2
HCT-116 = test: Cytotoxicity against human HCT116 cells after 24 hrs by MTT assay; type: functional, cell-based; procedure, shortened: as §1
Pseudomonas aeruginosa [19] = test: Antimicrobial activity against Pseudomonas aeruginosa ATCC 15499 after 24 hrs by broth micro serial dilution method; type: functional; details: ATCC 15499, 24 h
Procedure, shortened: (§4)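 This was broth microdilution in autoclaved Mueller-Hinton broth. 150 µL of compound per well was serially diluted […], and 50 µL of test organism was added. Plates were incubated 24 h at 37 °C and optical density was read.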

Staphylococcus aureus [20] = test: Antimicrobial activity against Staphylococcus aureus ATCC 11632 assessed as diameter of inhibition zone at 20 uM after 24 hrs by Kirby -Baur disc diffusion method; type: functional; procedure, shortened: as §2
Staphylococcus aureus [21] = test: Antimicrobial activity against Staphylococcus aureus ATCC 11632 assessed as diameter of inhibition zone at 80 uM after 24 hrs by Kirby -Baur disc diffusion method; type: functional; procedure, shortened: as §2
Aspergillus niger [22] = test: Antifungal activity against Aspergillus niger MTCC 1108 assessed as zone of inhibition at 20 uM after 48 hrs by disc diffusion method; type: functional; procedure, shortened: as §3
Escherichia coli [23] = test: Antimicrobial activity against Escherichia coli ATCC 35218 after 24 hrs by broth micro serial dilution method; type: functional; details: ATCC 35218, 24 h; procedure, shortened: as §4
Staphylococcus aureus [24] = test: Antimicrobial activity against Staphylococcus aureus ATCC 11632 after 24 hrs by broth micro serial dilution method; type: functional; procedure, shortened: as §4
Curvularia lunata [25] = test: Antifungal activity against Curvularia lunata MTCC 581 assessed as zone of inhibition at 80 uM after 48 hrs by disc diffusion method; type: functional; details: MTCC 581, 48 h, read-out: IZ; procedure, shortened: as §3
Trichoderma viride [26] = test: Antifungal activity against Trichoderma viride MTCC 1107 assessed as zone of inhibition at 40 uM after 48 hrs by disc diffusion method; type: functional; details: MTCC 1107, 48 h, read-out: IZ; procedure, shortened: as §3
Salmonella typhi [27] = test: Antimicrobial activity against Salmonella typhi ATCC 23564 assessed as diameter of inhibition zone at 80 uM after 24 hrs by Kirby -Baur disc diffusion method; type: functional
Escherichia coli [28] = test: Antimicrobial activity against Escherichia coli ATCC 35218 assessed as diameter of inhibition zone at 80 uM after 24 hrs by Kirby -Baur disc diffusion method; type: functional; procedure, shortened: as §2
Curvularia lunata [29] = test: Antifungal activity against Curvularia lunata MTCC 581 assessed as zone of inhibition at 40 uM after 48 hrs by disc diffusion method; type: functional; details: MTCC 581, 48 h, read-out: IZ; procedure, shortened: as §3
Bacillus cereus [30] = test: Antimicrobial activity against Bacillus cereus MTCC 7350 after 24 hrs by broth micro serial dilution method; type: functional; procedure, shortened: as §4
Salmonella typhi [31] = test: Antimicrobial activity against Salmonella typhi ATCC 23564 assessed as diameter of inhibition zone at 20 uM after 24 hrs by Kirby -Baur disc diffusion method; type: functional; details: Salmonella enterica subsp. enterica serovar Typhi
Escherichia coli [32] = test: Antimicrobial activity against Escherichia coli ATCC 35218 assessed as diameter of inhibition zone at 40 uM after 24 hrs by Kirby -Baur disc diffusion method; type: functional; details: ATCC 35218, 24 h, read-out: DIZ; procedure, shortened: as §2
Pseudomonas aeruginosa [33] = test: Antimicrobial activity against Pseudomonas aeruginosa ATCC 15499 assessed as diameter of inhibition zone at 40 uM after 24 hrs by Kirby -Baur disc diffusion method; type: functional; procedure, shortened: as §2
Salmonella typhi [34] = test: Antimicrobial activity against Salmonella typhi ATCC 23564 assessed as diameter of inhibition zone at 40 uM after 24 hrs by Kirby -Baur disc diffusion method; type: functional, Salmonella enterica subsp. enterica serovar Typhi; details: Salmonella enterica, ATCC 23564, 24 h; read-out: DIZ
Pseudomonas aeruginosa [35] = test: Antimicrobial activity against Pseudomonas aeruginosa ATCC 15499 assessed as diameter of inhibition zone at 20 uM after 24 hrs by Kirby -Baur disc diffusion method; type: functional; procedure, shortened: as §2
Escherichia coli [36] = test: Antimicrobial activity against Escherichia coli ATCC 35218 assessed as diameter of inhibition zone at 20 uM after 24 hrs by Kirby -Baur disc diffusion method; type: functional; procedure, shortened: as §2
[37] = Salmonella enterica subsp. enterica serovar Typhi

SMILES	IC50 (HeLa)	inhibition in vivo at 200 mg/kg (Mus musculus)	zone of inhibition at 80 µM (Aspergillus niger [3])	zone of inhibition at 80 µM (Trichoderma viride [5])	MIC (Trichoderma viride [7])	IC50 (HepG2)	MIC (Aspergillus niger [10])	MIC (Aspergillus flavus [12])	IC50 (QG-56)	MIC (Curvularia lunata [13])	zone of inhibition at 80 µM (Aspergillus flavus [15])	zone of inhibition at 40 µM (Aspergillus flavus [16])	IC50 (HCT-116)	MIC (Pseudomonas aeruginosa [19])	inhibition zone (IZ) (Aspergillus niger [22])	MIC (Escherichia coli [23])	zone of inhibition at 80 µM (Curvularia lunata [25])	zone of inhibition at 40 µM (Trichoderma viride [26])	zone of inhibition at 40 µM (Curvularia lunata [29])	also measured
COc1ccc(NS(=O)(=O)c2ccc(/N=N/C(C(=O)/C=C/c3ccc(O)c(OC)c3)=C(O)\C=C\c3ccc(O)c(OC)c3)cc2)nn1	100 µM	29%	12 mm	19 mm	20 µM (≈ 13.2 µg/mL)	> 100 µM	> 80 µM	40 µM (≈ 26.4 µg/mL)	> 100 µM	20 µM (≈ 13.2 µg/mL)	15 mm	12 mm	Not Active	> 80 µM	inactive	> 80 µM	19 mm	16 mm	16 mm	diameter of the inhibition zone (DIZ) (Pseudomonas aeruginosa [1]): inactive; zone of inhibition at 20 µM (Trichoderma viride [2]; MTCC 1107, 48 h, read-out: IZ): 12 mm; zone of inhibition at 20 µM (Aspergillus flavus [4]; MTCC 1021, 48 h, read-out: IZ): 11 mm; zone of inhibition at 80 µM (Bacillus cereus [6]; MTCC 7350, 24 h, read-out: DIZ): 9 mm; diameter of the inhibition zone (DIZ) (Bacillus cereus [8]): inactive; zone of inhibition at 40 µM (Aspergillus niger [9]; MTCC 1108, 48 h, read-out: IZ): 9 mm; MIC (Salmonella typhi [11]; [37]): inactive; zone of inhibition at 40 µM (Staphylococcus aureus [14]): 9 mm; zone of inhibition at 20 µM (Curvularia lunata [17]; MTCC 581, 48 h, read-out: IZ): 12 mm; diameter of the inhibition zone (DIZ) (Bacillus cereus [18]): inactive; diameter of the inhibition zone (DIZ) (Staphylococcus aureus [20]): inactive; zone of inhibition at 80 µM (Staphylococcus aureus [21]; ATCC 11632, 24 h, read-out: DIZ): 11 mm; MIC (Staphylococcus aureus [24]; ATCC 11632, 24 h): > 80 µM; diameter of the inhibition zone (DIZ) (Salmonella typhi [27]; [37]): inactive; diameter of the inhibition zone (DIZ) (Escherichia coli [28]): inactive; MIC (Bacillus cereus [30]; MTCC 7350, 24 h): > 80 µM
COc1cc(/C=C/C(=O)C(/N=N/c2ccc(S(N)(=O)=O)cc2)=C(O)/C=C/c2ccc(O)c(OC)c2)ccc1O	> 100 µM	16.1%	10 mm	11 mm	> 80 µM	Not Active	> 80 µM	> 80 µM	Not Active	> 80 µM	11 mm	9 mm	Not Active	> 80 µM	inactive	> 80 µM	11 mm	10 mm	10 mm	zone of inhibition at 80 µM (Pseudomonas aeruginosa [1]; ATCC 15499, 24 h, read-out: DIZ): 9 mm; diameter of the inhibition zone (DIZ) (Salmonella typhi [31]): inactive; inhibition zone (IZ) (Trichoderma viride [2]): inactive; inhibition zone (IZ) (Aspergillus flavus [4]): inactive; zone of inhibition at 40 µM (Escherichia coli [32]): 9 mm; diameter of the inhibition zone (DIZ) (Bacillus cereus [6]): inactive; inhibition zone (IZ) (Aspergillus niger [9]): inactive; MIC (Salmonella typhi [11]; Salmonella enterica, ATCC 23564, 24 h): > 80 µM; diameter of the inhibition zone (DIZ) (Pseudomonas aeruginosa [33]): inactive; zone of inhibition at 40 µM (Salmonella typhi [34]): 9 mm; inhibition zone (IZ) (Curvularia lunata [17]): inactive; diameter of the inhibition zone (DIZ) (Pseudomonas aeruginosa [35]): inactive; diameter of the inhibition zone (DIZ) (Staphylococcus aureus [21]): inactive; diameter of the inhibition zone (DIZ) (Escherichia coli [36]): inactive; MIC (Staphylococcus aureus [24]): inactive; zone of inhibition at 80 µM (Salmonella typhi [27]; Salmonella enterica, ATCC 23564, 24 h, read-out: DIZ): 11 mm; zone of inhibition at 80 µM (Escherichia coli [28]; ATCC 35218, 24 h, read-out: DIZ): 12 mm; MIC (Bacillus cereus [30]): inactive
